Screening results: PubChem, several laboratories
CSC inhib – cancer stem cell viability inhibitors, primary screen, luminescence. cancer stem cell-like cells viability. inhibition, % at 7.5 µM. 300,000 tested, 1.1% active; in the data active = inhibition above about 75%; inconclusive = no clear call, values can overlap the other calls; tested in HMLE shEcad cells
aSyn 5UTR inh – MLPCN primary screen, SNCA 5' untranslated region; alpha-synuclein 5'UTR reporter, inhibitor activity; inhibition, % (tested at 7.5 µM); 300,000 tested, 0.82% active; AID 1813, 2009; in the data active = inhibition above about 60%; inconclusive = no clear call, values can overlap the other calls;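 note: H4 neuroglioblastoma cells stably carrying SNCA 5'UTR luciferase fusion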
T cruzi repl – inhibitors of intracellular T. cruzi growth, primary screen, luminescence, NIH3T3 host cells; T. cruzi beta-gal in NIH3T3, 90 h; inhibition, % (no concentration beside the values); 300,000 tested, 1.4% active; AID 1885, 2009;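 active = mean inhibition across valid replicates above about 55%, limit read from the data; inconclusive = mean below that limit but half or more replicates reach it; inactive = mean below it, under half of replicates reach it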;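 note: signal also drops with host cell toxicity which is not excluded here; higher percent means less beta-gal luminescence so fewer parasites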
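assay system = mouse NIH/3T3 fibroblasts infected with β-gal-expressing T. cruzi Tulahuen C4 | input = 5,000 NIH/3T3 host cells per well | buffer or medium = DMEM plus 2% FBS | timing = 3 h host attachment, then at least 90 h co-culture | measured by = GalScreen luminescence, 60 min | evaluation = luminescence reflecting intracellular parasite burden, expressed as percent inhibition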
SKKanGAS inh – S. pyogenes SKKanGAS growth inhibitors in kanamycin, primary screen, streptokinase expression inhibitor project, SKKanGAS strain, BacTiter-Glo luminescence; 300,000 tested, 1.3% active; 6 h; inhibition, % at 7.5 µM;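 active = mean replicate score, as percent of positive control median, at least 50; inconclusive = mean below 50 but one replicate at or above 50; inactive = mean and every replicate below 50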;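 note: strain carries kanamycin resistance gene driven by streptokinase promoter and grows in 40 µg/ml kanamycin; loss of luminescence reflects streptokinase promoter inhibition or plain growth inhibition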
Mdm2 MdmX PPI – inhibitors of human Mdm2-MdmX association, primary screen, cell-based, luminescence, split luciferase, SaOS-2, uHTS; Protein Mdm4 (Homo sapiens) + E3 ubiquitin-protein ligase Mdm2 (Homo sapiens), …; SaOS-2 split-luciferase Mdm2/MdmX complementation; inhibition, % at 8 µM; 330,000 tested, 3% active; AID 485346, 2010;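 active = inhibition of at least 50% at 8 µM in the primary screen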
Mdm2 MdmX conf – Mdm2-MdmX complex disruptors, retested hits, confirmation, luminescence, single concentration; Mdm2-MdmX binding, luminescent assay; shares compounds with Mdm2 MdmX PPI; inhibition, % at 8 µM; 10,000 tested, 55% active; AID 489028, 2010; in the data active = inhibition above about 40%
FLuc counter – full-length luciferase signal inhibition, confirmation, counter-screen for Mdm2/MdmX interaction inhibitor project, cell-based, single concentration, SaOS-2 | shares compounds with Mdm2 MdmX PPI | SaOS-2 full-length luciferase counterscreen, luminescence | inhibition, % at 8 µM | 6,200 tested, 77% active | AID 504607, 2011;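 active = mean inhibition at 8 µM reaching about 37%, which flags the compound as non-specific, limit read from the data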;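 note: p53-null SaOS-2 cells with luciferase driven by a doxycycline-inducible promoter; compound on cells about two nights before reading with doxycycline added after day one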
Hits are given with their value; - = inactive; ? = inconclusive; . = not tested or not shown. Rows were chosen to be rich in hits. Some 5.4% of all compounds tested hit in one or more screens of this group.

SMILES	CSC inhib	aSyn 5UTR inh	T cruzi repl	SKKanGAS inh	Mdm2 MdmX PPI	Mdm2 MdmX conf	others
O=[N+]([O-])c1ccccc1Nc1cccnc1	-	-	-	-	-	.
CC1CCN(c2ncnc3c2cnn3-c2ccccc2)CC1	-	-	-	-	-	.
CC(=O)N1CCC2(CC1)C/C(=N\NC(=S)Nc1ccccc1C)c1cc(O)ccc1O2	-	-	-	-	-	.
O=C(Nc1ccc(Oc2cccnc2)cc1)C1CCN(Cc2ccccc2F)CC1	.	-	-	-	-	.
COC(=O)C1=C(C)Nc2nc3ccccc3n2C1c1cc(OC)c(OC)c(OC)c1 (stereo unspecified)	-	-	-	-	51.6	45.5	FLuc counter=95.8
Cc1ccc2nc(NC(=O)CN(C)S(=O)(=O)c3cccc4nsnc34)sc2c1	-	-	-	-	55	69	FLuc counter=58
CCOC(=O)c1c(CSC(=N)N)n(-c2ccc(C)cc2)c2cc(Br)c(OC(C)=O)cc12	114	-	-	-	92	-
O=C(c1ccccc1F)N1CCN(C(=O)C2CC2)CC1	-	-	-	-	-	.
CCOC(=O)C1(CCc2ccccc2)CCN(C(=O)CN2CCOC2=O)CC1	-	-	-	-	-	.
O=C(NNC(=O)C12CC3CC(CC(C3)C1)C2)c1ccccn1	-	-	-	-	54.1	54.5	FLuc counter=50.8
CCOc1ccc(S(=O)(=O)NCc2ccccn2)cc1NC(=O)c1ccccc1F	-	76	-	-	57	53	FLuc counter=72
C/C(=N\NC(=O)C(c1ccccc1)c1ccccc1)c1ccccn1	-	80	-	70	75	64	FLuc counter=50
Cc1ccc2nc(-c3cc(-c4ccccc4)no3)cn2c1	-	85.8	.	-	69.5	-
COC(=O)C(C)NC(=O)c1cn(-c2ccccc2OC)c(=O)c2ccccc12 (stereo unspecified)	-	-	-	-	-	.
CCCNC(=O)c1ccc2c(=O)c(O)c(-c3ccsc3)[nH]c2c1	-	86.7	-	-	56.8	-
Cc1nnc(NC(=O)CC23CC4CC(CC(C4)C2)C3)s1	-	-	-	-	-	.
O=C(Nc1cccnc1)c1ccc([N+](=O)[O-])s1	-	.	.	.	52	-
Cc1cc(C(=O)NNC(=O)c2ccc(NC(=O)CC#N)cc2)c(C)o1	-	.	.	.	-	.
Cc1ccc(O)c(C(=O)c2cc(C#N)c(=O)n(-c3nccs3)c2)c1	-	-	-	-	54.5	-
O=C(CN1C(=O)NC2(CCCCCC2)C1=O)c1cccs1	.	.	.	.	-	.
Cc1ccc(S(=O)(=O)N2CCCCC2)cc1NC(=O)Cn1ncc(Cl)c(Cl)c1=O	90.5	.	.	.	96.8	99.2	FLuc counter=54.5
Nc1c(Cl)c(Cl)nc(C(=O)OCC(=O)N2CCCC2=O)c1Cl	-	-	-	-	-	.
CC(=O)Nc1ccc(-c2cc(-c3ccc(NC(C)=O)cc3)nc(-c3ccccc3)n2)cc1	-	-	-	-	58.5	-
COC(=O)c1sccc1NS(=O)(=O)c1ccc(OC)cc1	?	-	-	-	-	.
COc1ccc(-c2cc(C(=O)N(C)CC(=O)Nc3ccccc3Br)c3ccccc3n2)cc1OC	-	-	-	-	56	49	FLuc counter=80
CCn1c(=O)c([N+](=O)[O-])c(NCCc2ccccc2)c2ccccc21	-	-	-	-	-	.
Cc1sc2ncn(CC(=O)NCC3COc4ccccc4O3)c(=O)c2c1S(=O)(=O)N1CCCCC1 (stereo unspecified)	-	-	-	-	-	.
